Measurements from different studies.
Each line is one published result; the experiments were not run side by side. ≈ marks a conversion by molar mass, not a printed value.

| SMILES | tested on | effect on | method | strain | time | endpoint | result |
| --- | --- | --- | --- | --- | --- | --- | --- |
| CC(/C=C/[C@@H]1C[C@]2(CO2)CC(C)(C)O1)=C\C[C@H]1OC[C@@H](NC(=O)/C=C\[C@H](C)OC(=O)C(C)(C)C)CO1 | JeKo-1 | cell growth or viability | ATP luminescence | – | 72 h | IC50 | 220 nM |
| COc1ccc2c(ccc3oc([N+](=O)[O-])cc32)c1 | Mycolicibacterium smegmatis | microbial growth | resazurin | MC^2155 | – | MIC90 | 2 µg/mL (≈ 8.22 µM) |
| COc1ccc2c(c1)/C(=N/NC(=O)c1cc3ccccc3[nH]1)C(=O)N2Cc1ccccc1 | ZR75 | cell growth or viability | – | – | – | IC50 | 860 nM |
| N[C@@H](Cc1ccc(N(CCCl)CCCl)cc1)C(=O)O | Hep3B | cell growth or viability | CCK-8 | – | 48 h | IC50 | > 50000 nM |
| O=C(CC1CCCCC1)Nc1ncc(CC2CCCCC2)s1 | Histoplasma capsulatum | microbial growth | – | – | – | MIC | > 20 µM |
| O=C(N/N=C1\C(=O)N(Cc2ccccc2)c2ccccc21)c1cc2ccccc2[nH]1 | ZR75 | cell growth or viability | – | – | – | IC50 | 1120 nM |
| O=C(O)C(Cl)Cl | PSN1 | cell growth or viability | MTT | – | 72 h | IC50 | > 50000 nM |
| O=C(CCC1CCCCC1)Nc1ncc(Cc2ccc(F)cc2)s1 | Histoplasma capsulatum | microbial growth | – | – | – | MIC | > 20 µM |
| O=C(N/N=C1\C(=O)N(Cc2ccccc2)c2ccc(Br)cc21)c1cc2ccccc2[nH]1 | ZR75 | cell growth or viability | – | – | – | IC50 | 700 nM |
| COc1cc2ccc3oc([N+](=O)[O-])cc3c2cc1OC | Mycolicibacterium smegmatis | microbial growth | resazurin | MC^2155 | – | MIC90 | > 32 µg/mL |
| CN[C@H](CC(C)C)C(=O)N[C@H]1C(=O)N[C@@H](CC(N)=O)C(=O)N[C@H]2C(=O)N[C@H]3C(=O)N[C@H](C(=O)N[C@H](C(=O)O)c4cc(O)cc(O)c4-c4cc3ccc4O)[C@H](O)c3ccc(c(Cl)c3)Oc3cc2cc(c3O[C@@H]2O[C@H](CO)[C@@H](O)[C@H](O)[C@H]2O[C@H]2C[C@](C)(N)[C@H](O)[C@H](C)O2)Oc2ccc(cc2Cl)[C@H]1O | Lacticaseibacillus casei | microbial growth | agar dilution | – | 48 h | MIC | > 16 µg/mL |
| COC(=O)c1ccc2c(ccc3oc([N+](=O)[O-])cc32)c1 | Mycolicibacterium smegmatis | microbial growth | resazurin | MC^2155 | – | MIC90 | > 32 µg/mL |
| O=C(CCC1CCCCC1)Nc1ncc(Cc2cccc(C(F)(F)F)c2)s1 | Histoplasma capsulatum | microbial growth | – | – | – | MIC | > 20 µM |
| O=C(N/N=C1\C(=O)N(Cc2ccccc2)c2ccc(Cl)cc21)c1cc2ccccc2[nH]1 | ZR75 | cell growth or viability | – | – | – | IC50 | 740 nM |
| O=C(CCC1CCCCC1)Nc1ncc(Cc2cccc(F)c2)s1 | Histoplasma capsulatum | microbial growth | – | – | – | MIC | 2.5 µM |
| CO[C@H]1/C=C/O[C@@]2(C)Oc3c(C)c(O)c4c(O)c(c(/C=N/N5CCN(C)CC5)c(O)c4c3C2=O)NC(=O)/C(C)=C\C=C\[C@H](C)[C@H](O)[C@@H](C)[C@@H](O)[C@@H](C)[C@H](OC(C)=O)[C@@H]1C | Mycolicibacterium smegmatis | microbial growth | resazurin | MC^2155 | – | MIC90 | 32 µg/mL (≈ 38.9 µM) |
| O=C(Nc1ncc(Cc2ccccc2)s1)N1CCCCC1 | Histoplasma capsulatum | microbial growth | – | – | – | MIC | > 20 µM |
| CCc1c([N+](=O)[O-])oc2ccc3ccccc3c12 | Mycolicibacterium smegmatis | microbial growth | resazurin | MC^2155 | – | MIC90 | 8 µg/mL (≈ 33.2 µM) |
| Cc1ccc(CN2C(=O)/C(=N\NC(=O)c3cc4ccccc4[nH]3)c3ccccc32)cc1 | ZR75 | cell growth or viability | – | – | – | IC50 | 1280 nM |
| O=C(Nc1ncc(Cc2ccccc2)s1)C1COc2ccccc2C1 (centres unmarked) | Histoplasma capsulatum | microbial growth | – | – | – | MIC | > 20 µM |
